Assay results as given in article PMC3254186 (Frontiers in Pharmacology, 2011).

Experiments:
Type in all cases: cell-based
[1] = biological target: T1, Kir3.1/3.4 (Homo sapiens, UniProt P48544+P48549); assay: Two-electrode voltage clamp in Xenopus oocytes, Kir3.1/3.4; conditions: TEVC oocytes, 25 μM, mean ± SEM, n = 6
T1 sequence (P48549 1-501): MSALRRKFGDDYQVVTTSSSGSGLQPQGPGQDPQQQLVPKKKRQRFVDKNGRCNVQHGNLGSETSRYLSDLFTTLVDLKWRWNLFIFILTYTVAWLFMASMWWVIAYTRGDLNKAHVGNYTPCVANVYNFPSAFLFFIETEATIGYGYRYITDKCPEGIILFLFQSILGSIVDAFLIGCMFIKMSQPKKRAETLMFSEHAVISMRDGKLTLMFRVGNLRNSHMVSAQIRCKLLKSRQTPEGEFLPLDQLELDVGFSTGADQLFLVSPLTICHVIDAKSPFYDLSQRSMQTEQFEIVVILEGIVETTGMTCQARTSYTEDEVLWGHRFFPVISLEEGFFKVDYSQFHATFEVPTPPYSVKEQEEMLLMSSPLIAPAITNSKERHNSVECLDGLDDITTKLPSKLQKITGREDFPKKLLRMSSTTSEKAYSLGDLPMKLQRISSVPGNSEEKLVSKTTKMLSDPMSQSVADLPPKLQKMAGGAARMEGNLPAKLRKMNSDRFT
T1 sequence (P48544 1-419): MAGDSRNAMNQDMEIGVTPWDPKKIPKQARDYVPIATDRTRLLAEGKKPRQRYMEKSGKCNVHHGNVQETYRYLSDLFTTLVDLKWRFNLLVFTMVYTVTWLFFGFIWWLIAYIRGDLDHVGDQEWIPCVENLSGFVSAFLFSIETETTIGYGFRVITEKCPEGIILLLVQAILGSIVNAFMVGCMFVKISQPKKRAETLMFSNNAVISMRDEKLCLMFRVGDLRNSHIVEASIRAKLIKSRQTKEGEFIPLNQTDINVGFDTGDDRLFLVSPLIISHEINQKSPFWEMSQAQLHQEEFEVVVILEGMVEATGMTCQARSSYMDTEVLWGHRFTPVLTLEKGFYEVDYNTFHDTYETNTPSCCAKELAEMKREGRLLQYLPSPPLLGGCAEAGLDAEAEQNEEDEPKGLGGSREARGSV
In short: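 Xenopus oocytes were injected with Kir3.1/3.2 or Kir3.1/3.4 cRNA and voltage-clamped with two electrodes at 20–23°C, with current at −80 mV followed over time. The bath was switched from K+-free to 90 mM K+ to activate the channel. Test compound in 90K was applied continuously at graded concentrations, then 2 mM Ba2+ was added. A final 0K switch measured leak. Time constant derived (n = 6 at 25 μM). Percent inhibition n = 4–6.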

[2] = biological target: T2, Kir2.1 (Homo sapiens, UniProt P63252); assay: Two-electrode voltage clamp in Xenopus oocytes, Kir2.1
T2 sequence (P63252 1-427): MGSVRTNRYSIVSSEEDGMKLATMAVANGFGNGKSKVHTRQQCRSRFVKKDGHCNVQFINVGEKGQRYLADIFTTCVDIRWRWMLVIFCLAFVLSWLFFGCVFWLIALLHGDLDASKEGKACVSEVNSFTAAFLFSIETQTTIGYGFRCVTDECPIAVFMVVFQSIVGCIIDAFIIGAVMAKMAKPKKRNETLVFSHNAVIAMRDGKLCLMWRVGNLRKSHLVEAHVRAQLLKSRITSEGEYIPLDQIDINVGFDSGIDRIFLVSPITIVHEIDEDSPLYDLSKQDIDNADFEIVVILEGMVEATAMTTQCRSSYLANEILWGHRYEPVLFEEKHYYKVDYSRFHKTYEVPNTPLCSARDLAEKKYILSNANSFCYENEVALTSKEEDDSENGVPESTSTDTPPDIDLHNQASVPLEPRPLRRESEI
In short: (§1)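 Stage V–VI Xenopus oocytes were defolliculated with 1 mg/mL collagenase and injected with 0.5–10 ng cRNA. They were kept at 16°C in modified L-15 for 24–72 h. Two-electrode voltage clamp at 20–23°C: held at −75 mV and stepped to −120 mV for 200 ms every 5 s, with current at −120 mV tracked over time. Test compound (50 μM) was perfused, then 2 mM Ba2+. Time constant of inhibition derived.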

[3] = system: Kir1.1; assay: Whole-cell patch clamp, Kir1.1; conditions: 20 μM, n = 5
[4] = biological target: T3, Kir2.3 (Homo sapiens, UniProt P48050); assay: Two-electrode voltage clamp in Xenopus oocytes, Kir2.3
T3 sequence (P48050 1-445): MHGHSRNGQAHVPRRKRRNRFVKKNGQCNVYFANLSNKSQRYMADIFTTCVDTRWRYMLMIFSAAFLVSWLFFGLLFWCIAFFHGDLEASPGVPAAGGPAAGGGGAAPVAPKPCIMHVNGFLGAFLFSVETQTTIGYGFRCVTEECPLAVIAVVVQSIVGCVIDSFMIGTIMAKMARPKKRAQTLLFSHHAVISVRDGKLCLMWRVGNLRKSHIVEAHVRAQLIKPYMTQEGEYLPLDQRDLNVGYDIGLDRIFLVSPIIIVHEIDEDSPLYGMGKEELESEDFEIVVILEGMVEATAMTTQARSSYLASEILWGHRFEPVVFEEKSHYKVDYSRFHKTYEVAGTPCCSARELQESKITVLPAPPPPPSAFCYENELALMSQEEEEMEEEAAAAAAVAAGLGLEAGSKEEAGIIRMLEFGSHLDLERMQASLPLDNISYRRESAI
In short: as §1

[5] = biological target: T4, Kir1.1 (Rattus norvegicus, UniProt P35560); assay: Two-electrode voltage clamp in Xenopus oocytes, Kir1.1
T4 sequence (P35560 1-391): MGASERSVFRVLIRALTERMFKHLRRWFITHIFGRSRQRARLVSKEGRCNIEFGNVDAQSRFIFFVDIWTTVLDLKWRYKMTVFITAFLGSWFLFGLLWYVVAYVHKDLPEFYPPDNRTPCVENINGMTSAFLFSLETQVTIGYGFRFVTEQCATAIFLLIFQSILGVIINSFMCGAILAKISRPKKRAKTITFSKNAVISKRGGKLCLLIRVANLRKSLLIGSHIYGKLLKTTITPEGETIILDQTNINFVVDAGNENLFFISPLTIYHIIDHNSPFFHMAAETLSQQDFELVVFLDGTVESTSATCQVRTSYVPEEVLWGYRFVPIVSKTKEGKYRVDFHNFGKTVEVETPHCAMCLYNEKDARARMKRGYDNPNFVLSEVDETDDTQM
In short: as §1

time constant (τ) for inhibition of Kir3.1/3.4 currents [1]: 27 ± 5 s
time constant (τ) of Kir2.1 inhibition ([2]; TEVC oocytes, 50 μM, n = 4): 735 ± 85 s
inhibition at 50 µM ([2]; read-out: inhibition of Kir2.1): 30.2 ± 9.4%
time constant (τ) of Kir2.3 inhibition ([4]; TEVC oocytes, 50 μM, n = 7): 154 ± 32 s
inhibition at 50 µM ([4]; read-out: inhibition of Kir2.3): 80.9 ± 5%
time constant of Kir1.1 inhibition ([5]; TEVC oocytes, 50 μM, n = 8): 95 ± 15 s
inhibition at 50 µM ([5]; read-out: inhibition of Kir1.1): 4.3 ± 1.7%
Compound: Cc1ccc(OCC(O)Cn2c(=N)n(Cc3ccccc3)c3ccccc32)cc1 (centres unmarked) [Compound 1, 1-(3-benzyl-2-imino-2,3-dihydro-1H-benzo[d]imidazol-1-yl)-3-(p-tolyloxy)propan-2-ol]
inhibition of Kir1.1 [3]: 49.5 ± 0.03%
